FXIa inh 1536 = blocks human coagulation factor XIa protease activity | AID 798 | actives 0.14% (n = 220,000) | inhibition, % at 5 µM | purified FXIa, Boc-Glu-Ala-Arg-AMC fluorogenic substrate | P03951;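 active means inhibition of at least 40%; inactive means inhibition below 40%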;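 further: fluorescence of freed AMC excited at 355 nm; 0% = enzyme without compound and 100% = no enzyme blank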
Thrombin inh = thrombin (human) inhibition | P00734 | alpha-thrombin, Boc-VPR-AMC fluorogenic substrate cleavage | inhibition, % at 5 µM | actives 0.26% (n = 220,000);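 active means inhibition at or above 40%; inactive means inhibition below 40%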;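 further: 0% = enzyme with no compound and 100% = wells without enzyme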
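Material: human alpha-thrombin enzyme / Medium: pH 7.5 Tris (50 mM) with NaCl 150 mM, Tween 20 0.05% / Compound: single-point dosing at 5 µM, 0.2% DMSO / Incubation: enzyme reaction carried out at room temperature / Detection: AMC fluorescence, 355/460 nm / Read-out basis: percent inhibition scaled between no-compound controls and no-enzyme blanks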
hK5 inh = blocks human kallikrein 5 protease activity. recombinant hK5, fluorogenic AMC substrate cleavage. inhibition, % at 5 µM. actives 0.59% (n = 210,000). AID 873;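 active means inhibition of 40% or more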;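 further: 0% = enzyme controls without compound and 100% = no-enzyme blanks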
Target sequence (Q9Y337 67-293 limits assumed): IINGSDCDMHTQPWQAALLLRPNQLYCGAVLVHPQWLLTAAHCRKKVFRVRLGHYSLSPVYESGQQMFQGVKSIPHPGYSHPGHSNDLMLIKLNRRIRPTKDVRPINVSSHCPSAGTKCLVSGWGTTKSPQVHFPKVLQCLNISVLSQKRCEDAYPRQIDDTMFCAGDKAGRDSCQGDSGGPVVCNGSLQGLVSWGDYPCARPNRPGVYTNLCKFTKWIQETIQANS
Furin inhibitor = inhibitors of human furin; purified furin, fluorogenic substrate cleavage; P09958; actives 0.061% (n = 220,000); inhibition, % at 20 µM or 30 µM; in the data active means inhibition above about 25%
FXIIa inh 1536 = blocks human coagulation factor XIIa protease activity; actives 0.3% (n = 220,000); purified FXIIa, Boc-QGR-AMC fluorogenic substrate, 2 h; P00748; inhibition, % at 5 µM; in the data active means inhibition above about 40%;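 further: 0% = enzyme with no compound and 100% = blank without enzyme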
* hit, by the source's call; / = no result shown. The list is not random: actives were taken first. Their share in the collection is about 1.1%.

SMILES | FXIa inh 1536 | Thrombin inh | hK5 inh | Furin inhibitor | FXIIa inh 1536
COc1ccc(C2C3C(=O)N(Cc4ccccc4)C(=O)C3ON2c2ccccc2)c(OC)c1OC (stereo unspecified) | 7 | 19 | 52* | -11 | 13
CCc1nnc(NC(=O)CCC(=O)N2CCN(CCOc3ccc(C)cc3)CC2)s1 | 15 | 13 | 22 | -13 | 42*
CCCCCSc1nnc(-c2cc(Br)ccc2N)c(=O)[nH]1 | 16 | 15 | 42* | -17 | 27
Cc1ccc(S(=O)(=O)NNC(=O)c2ccc(O)cc2)cc1 | 3 | 29 | 53* | -7 | 10
CCOC(=O)c1csc(-c2snnc2C)n1 | 0 | -2 | 2 | -1 | 4
Nc1ccc(Cl)c(S(=O)(=O)Nc2ccc(Cl)cc2)c1 | 1 | -1 | 3 | -23 | 2
COC(=O)c1ccccc1NC(=O)Nc1cc(C)ccn1 | 31 | 32 | 23 | -6 | 41*
Cc1ccc(NC(=S)N2CCN(S(=O)(=O)c3c(F)cccc3F)CC2)cc1C | -3 | 17 | 1 | -19 | 8
CCOC(=O)c1c(-c2ccccc2)csc1NC(=O)CCN1CCOCC1 | 8 | -3 | -12 | -8 | 8
CC1=C(C(=O)OCCOc2ccccc2)C(c2ccc(C)o2)C2=C(CC(C)(C)CC2=O)N1 (stereo unspecified) | -2 | -4 | -11 | -12 | 10
COc1ccc(-c2nn3cnnc3s2)cc1OC | 12 | 45* | 129* | -18 | 18
O=C(c1nc2ccccc2s1)N1CCSCC1 | 8 | 4 | -4 | -11 | 15
Cc1ccc(SCC(=O)Nc2ccc(F)cc2[N+](=O)[O-])cc1C | 0 | -4 | -12 | -19 | 7
Cc1cccc(C)c1NC(=O)c1cn(-c2ccccc2)nc1-c1ccccc1 | 4 | -2 | -9 | -28 | 14
CNC(=S)N/N=C(\C)c1ccc(C(C)(C)C)cc1 | 7 | 7 | 49* | -11 | 19
FC(F)(F)c1cccc(Cn2cnc(NC(=S)NCCc3ccccc3)n2)c1 | -3 | -1 | -8 | -21 | 1
Cc1cc(/C=C\c2ccccc2)nc2ccccc12 | 32 | 6 | 50* | 2 | 24
Cc1cc(OCC(=O)Nc2ccc(CN3CCCCC3)cc2)ccc1Cl | 29 | 16 | 42* | -6 | 21
COc1ccc(Cl)cc1C(=O)NNC1CC(=O)N(Cc2ccc(Cl)cc2)C1=O (stereo unspecified) | -4 | -5 | -24 | -30 | 7
CCCNC(=O)C1CN(S(=O)(=O)c2ccccc2)CCN1S(=O)(=O)c1ccccc1 (stereo unspecified) | -13 | 1 | -9 | -23 | 9
Cc1nc(SCc2ccc(O)c([N+](=O)[O-])c2)c([N+](=O)[O-])[nH]1 | 7 | 2 | 3 | 17 | 9
O=C(Nc1ccc(F)cc1)C1CCN(c2nnnn2-c2ccccc2)CC1 | -5 | 4 | -14 | -25 | 15
CCC(=O)n1nc(-c2ccccc2)nc1SCC(=O)Nc1ccc(C)cc1 | 22 | 52* | -22 | -14 | 28
CCOC(=O)c1cc(CC)sc1/N=C/C1C(=O)CCCC1=O | -2 | 0 | 1 | 6 | 9
CS(=O)(=O)c1ccc2nc(NC(=O)C3COc4ccccc4O3)sc2c1 (stereo unspecified) | 3 | 18 | 156* | -19 | 17
SMILES | FXIa inh 1536 | Thrombin inh | hK5 inh | Furin inhibitor | FXIIa inh 1536
COc1ccc(CC(=O)NNC(=O)c2cccnc2)cc1OC | 1 | -9 | 4 | -26 | 9
Cc1noc(C)c1S(=O)(=O)N1CCC(C(=O)NCCC2=CCCCC2)CC1 | -9 | -4 | -2 | -22 | 1
NC(=O)COn1c(SCC(N)=O)nc2ccccc2c1=O | 0 | -2 | -2 | -8 | 2
Cc1cccc(C(=O)NNC2=CC(=O)CC(C)(C)C2)c1O | 4 | 2 | 2 | -20 | 9
CC(=O)NN1C(=O)/C(=C\c2ccccc2)SC1=S | -3 | 3 | 89* | 6 | -1
CC(C)Cn1[nH]c2c3c(ccc2c1=O)C(=O)c1ccccc1C3=O | 4 | 6 | 5 | -26 | 25
CC(C(=O)O)N1C(=O)/C(=C/C=C/c2ccco2)SC1=S (stereo unspecified) | 0 | 15 | 59* | 5 | -5
Cc1cccc(N2N=C(C(=O)N3CC(=O)Nc4ccccc43)CCC2=O)c1 | 33 | 22 | 34 | 0 | 44*
Cc1c(C)n(CCC#N)c2ccccc12 | 32 | -9 | -14 | -3 | 43*
COc1ccc(NC(=O)c2ccco2)cc1NC(=O)c1cc2ccccc2o1 | -1 | 21 | 54* | -14 | 3
Cn1c(Sc2ccc(C(F)(F)F)cc2[N+](=O)[O-])nnc1-c1ccccc1 | 16 | 25 | 51* | -13 | 29

High-throughput results deposited in PubChem by several laboratories.
